Data on 19 substances can be found in ChEMBL document CHEMBL2057171, “Arylstibonic acids are potent and isoform-selective inhibitors of Cdc25a and Cdc25b phosphatases” (Bioorg Med Chem, 2012).

One test is filed under the species Rattus norvegicus. Kind of test: Inhibition of rat GST-tagged synaptojanin SAC1 domain expressed in Escherichia coli XL-1 blue using I(1,4,5))P3 as substrate at 5 uM by malachite green assay. Put shortly: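 GST-synaptojanin was expressed in E. coli XL-1 blue (1 mM IPTG, 18°C, 24 h) and purified on glutathione sepharose. Substrate: 50 µM PI(4)P in octylglucoside mixed micelles for synaptojanin; 50 µM I(1,4,5)P3 for SAC1. Assay ran at 37°C in 100 mM Tris pH 7.4, 4 mM MgCl2 with 5 µM compound. Malachite green stopped the reaction, colour developed 10 min, and absorbance was read at 625 nm. Heat-denatured enzyme served as blank. Triplicates.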

Test [1] concerns the target Receptor-type tyrosine-protein phosphatase beta (Homo sapiens) (UniProt P23467). The test is described as follows: Inhibition of PTP-beta receptor using p-NPP as substrate at 5 uM by colorimetric analysis. An outline of the steps:
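Purchased PTP-β assayed with 1 mM p-NPP (near KM) in 25 mM Hepes pH 7.4, 50 mM NaCl, 5 mM DTT; arylstibonate fixed at 5 µM. The reaction was started by adding p-NPP in water, and p-nitrophenol release was read at 405 nm. Reported as % inhibition from triplicates, with standard error.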

Test [2] addresses M-phase inducer phosphatase 1 (Homo sapiens) (UniProt P30304). Kind of test: Reversible inhibition of N-terminal His-tagged Cdc25a catalytic domain expressed in Escherichia coli BL21(DE3) using 3-O-Methylfluorescein phosphate as substrate at 4 times IC50 by 10-fold dilution method. An outline of the steps:
(§1)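 Reversibility test by dilution. Cdc25a or Cdc25b is preincubated with arylstibonate, then diluted 10-fold in reaction buffer (100 mM Tris pH 7.4, 2 mM DTT). Activity is then measured in the OMFP fluorescence assay (ex 485/em 525 nm, 20 °C) and expressed as % of the uninhibited reaction.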

Test [3] deals with M-phase inducer phosphatase 2 (Homo sapiens) (UniProt P30305). Kind of test: Reversible inhibition of N-terminal His-tagged Cdc25b catalytic domain expressed in Escherichia coli BL21(DE3) using 3-O-Methylfluorescein phosphate as substrate at 4 times IC50 by 10-fold dilution method. Put shortly:
as §1

The target in test [4] is M-phase inducer phosphatase 1 (Homo sapiens) (UniProt P30304). Kind of test: Mixed-type inhibition of N-terminal His-tagged Cdc25a catalytic domain expressed in Escherichia coli BL21(DE3) using 3-O-Methylfluorescein phosphate as substrate by Michaelis-Menten plot analysis. An outline of the steps:
(§2)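 Steady-state kinetics of the Cdc25a and Cdc25b catalytic domains with varying OMFP and several arylstibonate concentrations. Run at 20 °C in 100 mM Tris pH 7.4 with 2 mM DTT, after a 10 min RT enzyme–inhibitor preincubation. Fluorescence read at ex 485/em 525 nm. Michaelis–Menten plots give apparent Km and Vmax; secondary plots give Ki.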

The target of test [5] is M-phase inducer phosphatase 2 (Homo sapiens) (UniProt P30305). Kind of test: Mixed-type inhibition of N-terminal His-tagged Cdc25b catalytic domain expressed in Escherichia coli BL21(DE3) using 3-O-Methylfluorescein phosphate as substrate by Michaelis-Menten plot analysis. Put shortly: as §2
M-phase inducer phosphatase 2 (Homo sapiens), sequence (P30305 whole entry, the tested form may be a part): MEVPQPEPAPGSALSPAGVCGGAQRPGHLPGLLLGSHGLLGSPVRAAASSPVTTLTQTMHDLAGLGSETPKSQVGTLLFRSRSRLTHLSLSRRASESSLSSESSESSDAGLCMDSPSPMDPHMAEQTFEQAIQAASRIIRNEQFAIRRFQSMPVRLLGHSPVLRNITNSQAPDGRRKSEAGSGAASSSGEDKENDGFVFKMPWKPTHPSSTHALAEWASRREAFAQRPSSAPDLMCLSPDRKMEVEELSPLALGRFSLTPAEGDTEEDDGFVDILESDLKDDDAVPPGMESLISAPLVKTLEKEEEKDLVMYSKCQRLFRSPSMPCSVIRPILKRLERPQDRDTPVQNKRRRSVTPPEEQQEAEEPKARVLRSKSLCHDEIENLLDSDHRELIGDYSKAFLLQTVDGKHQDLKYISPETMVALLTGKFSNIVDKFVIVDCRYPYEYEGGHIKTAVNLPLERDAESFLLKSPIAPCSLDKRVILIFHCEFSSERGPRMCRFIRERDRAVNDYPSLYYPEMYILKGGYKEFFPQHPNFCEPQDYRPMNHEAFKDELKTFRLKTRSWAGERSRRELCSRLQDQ

Activity calls are given as the source filed them. No cut-off for these calls is given here.

M-phase inducer phosphatase 1 (Homo sapiens), sequence (P30304 whole entry, the tested form may be a part): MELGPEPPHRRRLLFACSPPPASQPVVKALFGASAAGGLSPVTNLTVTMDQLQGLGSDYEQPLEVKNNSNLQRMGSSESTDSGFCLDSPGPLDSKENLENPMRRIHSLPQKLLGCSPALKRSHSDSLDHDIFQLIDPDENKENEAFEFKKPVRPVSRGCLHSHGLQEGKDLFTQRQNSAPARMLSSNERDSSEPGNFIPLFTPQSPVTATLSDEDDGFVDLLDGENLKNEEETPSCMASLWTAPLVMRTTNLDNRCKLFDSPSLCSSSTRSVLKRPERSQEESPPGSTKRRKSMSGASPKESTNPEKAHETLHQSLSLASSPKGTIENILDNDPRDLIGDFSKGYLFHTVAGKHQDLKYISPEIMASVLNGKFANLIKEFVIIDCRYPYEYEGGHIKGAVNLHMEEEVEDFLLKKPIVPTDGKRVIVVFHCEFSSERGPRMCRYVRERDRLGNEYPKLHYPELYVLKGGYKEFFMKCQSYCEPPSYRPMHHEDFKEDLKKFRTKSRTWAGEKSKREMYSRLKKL
Receptor-type tyrosine-protein phosphatase beta (Homo sapiens), sequence (P23467 whole entry, looked up): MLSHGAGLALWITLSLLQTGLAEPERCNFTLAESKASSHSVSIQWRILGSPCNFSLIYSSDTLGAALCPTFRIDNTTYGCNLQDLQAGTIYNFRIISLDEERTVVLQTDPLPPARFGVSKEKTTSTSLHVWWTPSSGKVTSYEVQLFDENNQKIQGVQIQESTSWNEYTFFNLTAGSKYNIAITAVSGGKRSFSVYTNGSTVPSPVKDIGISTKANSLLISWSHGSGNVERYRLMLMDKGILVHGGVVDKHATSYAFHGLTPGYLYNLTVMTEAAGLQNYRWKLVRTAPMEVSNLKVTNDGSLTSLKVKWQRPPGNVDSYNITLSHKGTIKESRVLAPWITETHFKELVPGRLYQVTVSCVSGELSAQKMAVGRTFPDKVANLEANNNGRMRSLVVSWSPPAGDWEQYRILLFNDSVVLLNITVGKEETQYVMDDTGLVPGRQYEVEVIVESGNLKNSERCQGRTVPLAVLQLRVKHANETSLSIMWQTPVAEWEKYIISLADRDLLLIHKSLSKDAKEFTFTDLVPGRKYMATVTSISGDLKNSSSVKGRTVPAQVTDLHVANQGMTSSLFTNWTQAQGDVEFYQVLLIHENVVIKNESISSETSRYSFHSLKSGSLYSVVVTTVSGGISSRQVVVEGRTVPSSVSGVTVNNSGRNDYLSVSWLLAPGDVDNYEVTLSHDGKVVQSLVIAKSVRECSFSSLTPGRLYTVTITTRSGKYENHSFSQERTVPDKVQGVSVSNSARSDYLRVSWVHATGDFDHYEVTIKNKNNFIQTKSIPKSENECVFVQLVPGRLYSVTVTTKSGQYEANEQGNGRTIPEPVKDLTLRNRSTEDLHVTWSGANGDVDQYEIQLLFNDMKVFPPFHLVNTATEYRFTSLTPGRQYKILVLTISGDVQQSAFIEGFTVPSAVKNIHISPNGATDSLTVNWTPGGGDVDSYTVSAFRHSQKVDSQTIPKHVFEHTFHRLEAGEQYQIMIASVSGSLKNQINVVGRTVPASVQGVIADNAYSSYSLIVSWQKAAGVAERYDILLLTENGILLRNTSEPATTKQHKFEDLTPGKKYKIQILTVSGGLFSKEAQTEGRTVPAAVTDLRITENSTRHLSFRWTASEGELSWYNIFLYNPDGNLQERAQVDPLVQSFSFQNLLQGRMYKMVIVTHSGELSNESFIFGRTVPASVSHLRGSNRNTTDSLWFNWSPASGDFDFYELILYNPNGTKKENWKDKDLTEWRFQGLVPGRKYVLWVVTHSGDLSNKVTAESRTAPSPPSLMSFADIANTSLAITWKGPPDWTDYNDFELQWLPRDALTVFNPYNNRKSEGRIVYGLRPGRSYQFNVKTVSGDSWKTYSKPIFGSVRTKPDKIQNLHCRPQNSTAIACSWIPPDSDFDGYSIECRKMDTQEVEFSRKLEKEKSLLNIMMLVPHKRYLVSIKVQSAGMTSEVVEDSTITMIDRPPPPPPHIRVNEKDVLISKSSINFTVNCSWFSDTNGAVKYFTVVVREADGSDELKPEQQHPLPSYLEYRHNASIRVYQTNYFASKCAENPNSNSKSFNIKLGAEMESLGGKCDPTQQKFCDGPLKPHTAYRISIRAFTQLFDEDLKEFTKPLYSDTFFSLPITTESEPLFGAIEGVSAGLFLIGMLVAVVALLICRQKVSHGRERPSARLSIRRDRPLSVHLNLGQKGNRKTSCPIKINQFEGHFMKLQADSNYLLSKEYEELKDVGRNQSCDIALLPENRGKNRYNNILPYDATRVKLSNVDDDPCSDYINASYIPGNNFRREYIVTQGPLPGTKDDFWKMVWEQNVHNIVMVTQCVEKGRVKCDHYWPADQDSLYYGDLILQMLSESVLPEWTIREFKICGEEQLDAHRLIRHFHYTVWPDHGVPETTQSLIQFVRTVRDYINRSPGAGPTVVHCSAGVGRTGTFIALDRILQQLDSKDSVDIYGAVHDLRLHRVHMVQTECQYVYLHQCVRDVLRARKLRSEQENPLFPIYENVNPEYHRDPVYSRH

For PHENYLSTIBONIC ACID, the inhibition (as a rule, how much of the control response was suppressed) in the test listed under Rattus norvegicus was < 40%. For the same substance, in test [1], the inhibition entry is “inactive”.
On to “4-((4-hydroxyphenyl)diazenyl)phenylstibonic acid”, for which the inhibition in the test listed under Rattus norvegicus is > 40%; in test [1] it was > 90%.
On the same counts, the results for 4-stibonophthalic acid are < 40% and 51%.
On the same counts, the results for 2-nitrophenylstibonic acid are > 40% and > 90%.
Take 4-stibonobenzoic acid: the inhibition is < 40% in the test filed under Rattus norvegicus and 72% in test [1].
As to 3-(3-stibonophenyl)propanoic acid, the inhibition in the test filed under Rattus norvegicus is > 40%; in test [1] it was > 90%. For the same substance, the inhibition result in test [2], in test [3], in test [4] and in test [5] was “Active” in each case.
“3-(3-ethoxy-2-(ethoxycarbonyl)-3-oxopropyl)phenylstibonic acid”: the inhibition in the test filed under Rattus norvegicus is < 40%. Besides, in test [1], the inhibition result was “inactive”.
In the same order, the values of 3-nitrophenylstibonic acid are < 40% and 50%.
On the same counts, the results for 3-stibonobenzoic acid are < 40% and 78%.
In the same order, the values of “4-(2-ethoxy-2-oxoethyl)phenylstibonic acid” are > 40% and > 90%.
For 2-(3-stibonophenoxy)acetic acid, the inhibition in the test filed under Rattus norvegicus is > 40%; in test [1], > 90%.
On the same counts, the results for 4-benzamidophenylstibonic acid are > 40% and > 90%.
As for 3-(methoxycarbonyl)phenylstibonic acid, in the test filed under Rattus norvegicus, the inhibition was < 40%. Besides, the inhibition entry in test [1] is “inactive”.
Regarding (E)-3-(3-stibonophenyl)acrylic acid, the inhibition in the test listed under Rattus norvegicus is > 40%; in test [1], > 90%. Further, the inhibition entry in test [2], in test [3], in test [4] and in test [5] was “Active” each time.
Take 4-iodophenylstibonic acid: the inhibition is > 40% in the test filed under Rattus norvegicus and > 90% in test [1].
On the same counts, the results for 2-nitro-4-stibonobenzoic acid are > 40% and > 90%.
On the same counts, the results for 2-(3-stibonobenzyl)malonic acid are > 40% and > 90%.
Regarding 4-hydroxyphenylstibonic acid, in the test filed under Rattus norvegicus, the inhibition is < 40%. For the same substance, the inhibition result in test [1] is “inactive”.
In the same order, the values of 2-(4-stibonobenzyl)malonic acid are < 40% and 67%.
